High-throughput results (PubChem)
Shown are actives, neighbours in structure and some others; about 2.6% of the full set was active somewhere.
b-catenin transl: beta-catenin nuclear translocation modulation | HeLa beta-catenin nuclear translocation, immunofluorescence imaging | nuclear translocation activity, % at 5 µM | actives 0.3% (n = 190,000);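 active = nuclear translocation activity above 50% at 5 µM, with a well cell count of 50 or more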;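 note: per-cell ratio of nuclear to cytoplasmic median beta-catenin stain intensity; plate controls were DMSO negative control for no effect and GSK-3 inhibitor IX positive control for full effect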
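System: Human HeLa cells, endogenous beta-catenin | Compound dosing: 5 µM primary, 0.02–20 µM confirmation | Timing: 24 h compound exposure at 37°C, 5% CO2 | Measured by: Fluorescence imaging of beta-catenin antibody stain plus DAPI | Read-out basis: % activation of per-cell nuclear versus cytoplasmic median beta-catenin signal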
MT stabilize HCS: microtubule stabilization, imaging screen. AID 2205. actives 0.83% (n = 200,000). % tubulin-high responders, % at 10 µM. HeLa tubulin immunostaining HCS, 24 h; share of cells brighter than vehicle mean+2SD;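 active = plate Z-score above 3 for both tubulin-high and condensed-nucleus cell shares, with cell loss under 80%, at 10 µM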;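 note: anti alpha tubulin signal scored within the nucleus-defined area of each cell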
NPY-Y1 antag: NPY-Y1 (human) receptor antagonism | HEK293-CNG Y1 cells, membrane potential fluorescence; NPY at EC95, then isoproterenol | actives 1% (n = 200,000) | AID 1040 | inhibition, % at 3.6 µM | P25929;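 active = inhibition above the campaign mean inhibition of all tested compounds plus 3 SD, cut at about 20% in these data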;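 note: 0% = DMSO wells given NPY plus isoproterenol and 100% = isoproterenol alone without NPY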
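material = HEK293 cells with Y1 receptor plus CNG channel | also added = NPY 25 nM then isoproterenol 1 µM plus Ro 20-1724 25 µM | schedule = dye 3 h, compound 60 min room temperature, stimulation 45 min | measured by = membrane potential fluorescence | benchmarks = high control isoproterenol alone, low control NPY with isoproterenol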
NPY-Y2 antag: NPY-Y2 (human) receptor antagonism; P49146; NPY-Y2 expressing cells, antagonist mode; inhibition, % at 2.7 µM; actives 0.99% (n = 140,000); AID 793; in the data active = inhibition above about 17%;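 note: 0% = vehicle with agonist challenge and 100% = reference antagonist with challenge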
Target sequence (P49146 whole entry, looked up): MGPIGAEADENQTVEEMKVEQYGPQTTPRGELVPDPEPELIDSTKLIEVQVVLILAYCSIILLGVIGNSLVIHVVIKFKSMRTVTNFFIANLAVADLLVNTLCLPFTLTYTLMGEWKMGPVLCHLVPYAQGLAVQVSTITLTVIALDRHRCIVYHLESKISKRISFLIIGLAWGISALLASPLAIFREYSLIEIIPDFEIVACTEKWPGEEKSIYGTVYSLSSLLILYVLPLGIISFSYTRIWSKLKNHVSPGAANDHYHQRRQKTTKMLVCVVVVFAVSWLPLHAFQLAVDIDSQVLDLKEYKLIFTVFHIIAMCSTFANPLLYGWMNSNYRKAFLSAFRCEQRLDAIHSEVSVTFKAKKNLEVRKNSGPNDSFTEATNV
NPY1 pot ag: potentiates or activates human NPY-Y1 receptor; P25929; NPY-Y1 expressing cells, potentiator/agonist activation; activation, % at 3.6 µM; actives 0.37% (n = 220,000); in the data active = activation above about 33%, passing the limit was not always enough;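 note: cells stimulated with NPY at EC10 then isoproterenol at EC100; 0% = low agonist plus stimulus and 100% = saturating agonist plus stimulus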
NPY-Y2 PAM-ag: potentiates or activates human NPY-Y2 receptor | P49146 | cells expressing NPY-Y2, potentiator/agonist read-out | activation, % at 3.6 µM | actives 0.45% (n = 220,000) | AID 1359; in the data active = activation above about 27%;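 note: cells stimulated with NPY near EC25 plus isoproterenol at EC100; 0% = vehicle plus submaximal agonist and 100% = vehicle plus saturating agonist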
NPY-Y1 confirm: confirmation of human NPY-Y1 receptor potentiators or agonists; shares compounds with NPY1 pot ag; cell-based NPY-Y1 potentiator/agonist assay; activation, % at 3.6 µM; actives 20% (n = 280); AID 1546; in the data active = activation above about 45%;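 note: cells challenged with NPY at its EC10 plus isoproterenol stimulus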
NPY-Y2 counter: NPY-Y2 potentiation or agonism as NPY-Y1 counter-screen | shares compounds with NPY1 pot ag | HEK293-CNG cells, membrane-potential fluorescence (FLIPR), 1536-well | activation, % at 3.6 µM | actives 20% (n = 280) | AID 1649; in the data active = activation above about 33%
NPY-Y1 ag: activates human NPY-Y1, counter-screen for NPY-Y1 potentiators | shares compounds with NPY1 pot ag | activation, % at 3.6 µM | AID 1697 | HEK293 Y1-CNGC, membrane potential fluorescence, agonist mode | actives 50% (n = 280);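 active = percent activation above the mean of DMSO-only control wells plus 3 SD of those wells, cut at about 18% in these data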;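 note: cells challenged with isoproterenol plus Ro 20-1724 with no NPY in test wells; Y1 agonism lowers isoproterenol-driven cAMP and reduces probe fluorescence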
NPY-Y2 ag: activates human NPY-Y2, counter-screen for NPY-Y1 hits; shares compounds with NPY1 pot ag; HEK293 Y2-CNGC, membrane potential fluorescence, agonist mode; activation, % at 3.6 µM; actives 67% (n = 280); AID 1698;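 active = activation above the solvent-only control wells' mean plus 3 SD, cut at about 11% in these data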;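 note: 0% = DMSO with isoproterenol and 100% = 40 nM NPY maximal response; agonism lowers cAMP so well fluorescence drops in active wells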
CNGC inh 2: counter-screen for NPY-Y1 potentiators or agonists: CNG channel inhibitors. inhibition, % at 3.6 µM. actives 42% (n = 280). shares compounds with NPY1 pot ag. HEK293-CNG parental, isoproterenol cAMP, membrane potential fluorescence;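 active = inhibition above the mean of stimulated solvent-only control wells plus 3 SD, cut at about 22% in these data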;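 note: 0% = isoproterenol-stimulated DMSO wells and 100% = unstimulated DMSO wells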
* = called active by the depositor; nt = not tested or not shown.

SMILES | b-catenin transl | MT stabilize HCS | NPY-Y1 antag | NPY-Y2 antag | NPY1 pot ag | NPY-Y2 PAM-ag | NPY-Y1 confirm | NPY-Y2 counter | NPY-Y1 ag | NPY-Y2 ag | CNGC inh 2
CCC(CC)C(=O)Nc1c2c(nn1-c1ccc(OC)cc1)CS(=O)C2 (centres undefined) | nt | 3 | 3 | 2 | 41* | 2 | -2 | -2 | -4 | 2 | 2
COc1cc(/C=C2\SC(=S)N(N3CCOCC3)C2=O)ccc1O | 2 | nt | nt | nt | 48* | -4 | 18 | 10 | 13 | 10.0* | 10
COc1cc(/C=N/NC(=S)NCc2ccccc2)ccc1OCC#N | -1 | 3 | 17 | 16 | -35 | 3 | nt | nt | nt | nt | nt
CCOCc1cc(=O)[nH]c(SC)n1 | 0 | nt | nt | nt | -2 | -7 | nt | nt | nt | nt | nt
Cc1cccc(N(C(=O)Nc2ccc(Cl)cc2)C2=NCC(C)S2)n1 (centres undefined) | 1 | 4 | -3 | nt | 37* | -7 | 2 | 0 | 3 | 12* | 8
COc1cccc(NC(=O)C(Sc2nnc(-c3ccncc3)n2-c2ccc(Cl)cc2)c2ccccc2)c1 (centres undefined) | nt | 6 | -6 | 2 | 52* | 23 | 60* | 54* | 63* | 40* | 60*
CCOc1ncccc1C(=O)Nc1ccc(F)c(Cl)c1 | 1 | 1 | 16 | nt | -17 | -18 | nt | nt | nt | nt | nt
COc1ccc(-n2nc(C(=O)c3cccs3)cc(-c3nc4ccccc4[nH]3)c2=N)cc1 | -5 | 3 | -8 | -1 | 33 | 28 | nt | nt | nt | nt | nt
Cc1cccc(C)c1OCC(O)CN (centres undefined) | -16 | 4 | -3 | 3 | -2 | -4 | nt | nt | nt | nt | nt
Cc1cc(OCC(O)CN)ccc1Cl (centres undefined) | -1 | 3 | 2 | nt | 51* | 20 | 12 | 9 | 8 | 18* | 5
COc1ccc(N/N=C(\C#N)C(=N)SCc2ccccc2)cc1 | 0 | 2 | -4 | nt | 37* | 25 | 18 | 6 | 17 | 23* | 15
Cc1ccccc1-n1nc(C(=O)c2cccs2)cc(-c2nc3ccccc3[nH]2)c1=N | -2 | 3 | -6 | -2 | 48* | 26 | 73* | 65* | 62* | 66* | 62*
O=C(NCCCn1ccnc1)C(=O)c1c[nH]c2ccccc12 | 5 | 3 | 4 | nt | 11 | 3 | nt | nt | nt | nt | nt
CCOC(=O)C(Cc1ccccc1)C(=O)Nc1cccc(C)c1 (centres undefined) | nt | 6 | 3 | 4 | -12 | 8 | nt | nt | nt | nt | nt
COc1ccc(-n2cc3c(-c4cccc(Br)c4)nnc(C)c3n2)cc1 | -2 | 2 | 2 | 2 | -25 | -19 | nt | nt | nt | nt | nt
O=C(COC(=O)c1cccc(C(=O)OCC(=O)NC2CC2)n1)NC1CC1 | -4 | 8 | -4 | nt | -22 | 0 | nt | nt | nt | nt | nt
CCC(=O)Nc1c2c(nn1-c1ccc(OC)cc1)CS(=O)C2 (centres undefined) | nt | 6 | -3 | 4 | -22 | -5 | nt | nt | nt | nt | nt
COc1cccc(-n2c(SCC(N)=O)nnc2-c2ccncc2)c1 | -2 | 5 | -1 | 0 | 4 | 9 | nt | nt | nt | nt | nt
CCOC(=O)C(Cc1ccccc1)C(=O)Nc1ccc(N(CC)CC)cc1 (centres undefined) | 1 | 5 | 0 | 2 | 46* | 8 | 50* | 23 | 31* | 19* | 14
COc1cc(/C=C2\SC(=S)N(N3CCOCC3)C2=O)cc(OC)c1OC | 2 | 3 | 4 | 2 | 9 | -6 | nt | nt | nt | nt | nt
